System: MS2 coat protein
Assay: apparent Kd, MS2 coat protein; higher = weaker binding; RNA-MaP array; FMN 200 µM where present
Method in brief: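 Binding was read on Illumina sequencing-chip clusters where stalled E. coli RNA polymerase had transcribed each design. A titration of SNAP-549-labelled MS2 coat protein began at 0.7 or 1.5 nM and doubled to 3 µM, once without ligand and once with constant ligand, in 100 mM Tris-HCl pH 7.5, 80 mM KCl, 4 mM MgCl2, BSA, DTT, yeast tRNA and Tween-20. The apparent Kd is the median of filtered per-cluster binding-curve fits, based on green signal normalised to red-channel RNA signal and control-cluster median Fmax.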

[1] = designed as: OFF switch for flavin mononucleotide, no ligand
[2] = ligand present: flavin mononucleotide, designed as: OFF switch for flavin mononucleotide
[3] = designed as: ON switch for flavin mononucleotide, no ligand
[4] = ligand present: flavin mononucleotide, designed as: ON switch for flavin mononucleotide

GUAAAUCAUGUAGGAUAUGCAUGGCGAAGCUACGCAGAAGGACAUGAGGAUCACCCAUGUUAAAGCUACCGAGUUCGGUGGCAA
apparent Kd [1]: 133 nM | apparent Kd [2]: 162 nM

AAAAAGUCAGGAUAUAUCAAAAAAAAAGAAAAAAAAAAAAGAUAGAAGGGACAUGAGGAUCACCCAUGUAAAAA
apparent Kd [1]: 50.9 nM | apparent Kd [2]: 42.1 nM

AAACAUGUCCGAGGAUAUCUGAGAUUAUUUUCAAGAGAAGGCGGACAUGAGGAUCACCCAUGUCUCUCCUCAUCAACUCCAAAU
apparent Kd [1]: 8.61 nM | apparent Kd [2]: 54.5 nM

CCAUAAAAGAUCCAAAUUUACAACAUGAGGAUCACCCAUGUGCAGGAUAUCGUGAAAGUAAAAUACGAGAAGGGCAAGAACUGC
apparent Kd [1]: 300 nM | apparent Kd [2]: 362 nM

UGGCAAGUAGGAUAUUGGGUGUGGGACAUGAGGAUCACCCAUGUGAUCACUCAAUCUCUCCGAGAAGGGCUAAGAA
apparent Kd [1]: 14 nM | apparent Kd [2]: 15.4 nM

GCACUGGAUGUAGGAUAUCAGGACGAUAAGUCCUGAGAAGGACAUGAGGAUCACCCAUGUGACUCAUAACCAGUGCAUAAUAUA
apparent Kd [1]: 27 nM | apparent Kd [2]: 142 nM

AAACAUGUCCGAGGAUAUCUGGAAACAUUUUCAAGAGAAGGCGGACAUGAGGAUCACCCAUGUCUCUCCUCAUCAAGUCCAAGU
apparent Kd [1]: 8.47 nM | apparent Kd [2]: 46.2 nM

UUGCAGUCAUCAGGAUAUAGUAUUACGGCCAUUUAUAUUUUCAUACAUGAGGAUCACCCAUGUCGCUAGAAGGGAUUAUCGAUU
apparent Kd [1]: 47.7 nM | apparent Kd [2]: 43 nM

GUGAGGUCAGGAUAUGCAUGGCGGGACUUGCGUCGUGGCGUGCAGAAGGGACAUGAGGAUCACCCAUGUGGAGU
apparent Kd [1]: 157 nM | apparent Kd [2]: 238 nM

GUGUACAGAGGAUAUACAUAAGCUAGGAAACUAGCUACUUCACAUGAGGAUCACCCAUGUAGAAGGCUGUACAC
apparent Kd [1]: 16.1 nM | apparent Kd [2]: 16.3 nM

AACAUGCUAGGAUAUACAAGACAAAUUGGGCAUCCGCAUGGACAUGAGGAUCACCCAUGUAGAAGGAGUAUAAA
apparent Kd [1]: 167 nM | apparent Kd [2]: 278 nM

GGGUACAUCGGAGGAUAUCAUCUAAAUACAUGAGGAUCACCCAUGUCGAUGGAGACAUCGGAGAUUGAGAAGGCCGAUGUACCG
apparent Kd [3]: 5.06 nM | apparent Kd [4]: 5.23 nM

GUAUCUUAUGUGAGGAUAUAUUAUGUCUUGGUGUAGUAGAAGGCACAUGAGGAUCACCCAUGUCCUAUUGGUCU
apparent Kd [1]: 40.9 nM | apparent Kd [2]: 116 nM

CCUAGAUAGGGAGGAUAUCACGACCAUCCCGGCGAUCCAACUACAUGAGGAUCACCCAUGUGGUGUGAGAAGGCCCAAUAAUAG
apparent Kd [1]: 220 nM | apparent Kd [2]: 75.4 nM

GUGGAGUACGUAGGAUAUGUAGGAUAUUCCUACAUGAGGAUCACCCAUGUUAGCAUGGAAGAAGGACAGAAGGACGUGCUCCAG
apparent Kd [3]: 1180 nM | apparent Kd [4]: 15 nM

AGUAAUUACGAAGGAUAUGCGCUCCUCGGGCUCGCAGAAGGUCGUACAUGAGGAUCACCCAUGUGUGAUCGCUCAUAGCCGCAA
apparent Kd [1]: 93.2 nM | apparent Kd [2]: 41.4 nM

GGAUGGGACAGAGGAUAUACGUGCUAGAGAUACUAGCAAAAUUUCCUCACAUGAGGAUCACCCAUGUAGAAGGCUGUCCUAUCG
apparent Kd [1]: 15.2 nM | apparent Kd [2]: 513 nM

CACGUCCUCACAGGAUAUGCUGGACUUUGUCCAGCAGAAGGGUGACAUGAGGAUCACCCAUGUAAAAGGACGUGUAUAUUUAAU
apparent Kd [3]: 515 nM | apparent Kd [4]: 41.5 nM

GUGCGUGGCUAGGAUAUUGUGGAGUUUUGUCAGCGAGAAGGAGCCACAUGAGGAUCACCCAUGUGGUGUUGCUC
apparent Kd [2]: 67.5 nM

GCCGAGUGAGGAUAUAGCCAGGUUCGAUAAGGUCGAAUCGGCUAGAAGGCACAUGAGGAUCACCCAUGUGGGUA
apparent Kd [1]: 225 nM | apparent Kd [2]: 449 nM

CAGCUGAAUGUGAGGAUAUUACGAGCUGCGGCUCGUGAGAAGGCACAUGAGGAUCACCCAUGUCUCAACAGCUG
apparent Kd [1]: 37.2 nM | apparent Kd [2]: 741 nM

GGUGUACAUGAGGAUCACCCAUGUCGUACGACAUGAGGAUAUGUACAGACUUCGGUCUGUACAGAAGGCAUGUGUC
apparent Kd [3]: 249 nM | apparent Kd [4]: 26.4 nM

AGUCGGAGCAGAGGAUAUACAUGAGGAUCACCCAUGUAAUAAAUCCAAGCCUGGAAACAGGCAAUGUAGAAGGCUGCUCCGACA
apparent Kd [1]: 16.8 nM | apparent Kd [2]: 78.8 nM

AACCGCGACCGGCCUGGCACGCCGAGAAGGGUACGUGACCUGCUUUACAUGAGGAUCACCCAUGUACAGGAUAUCGGAUAGCCG
apparent Kd [2]: 7.28 nM

CCAGUGUCAGGAUAUAUCACAAAGAACCCAACCGGGCUUUGGUAGAAGGGACAUGAGGAUCACCCAUGUUGUUU
apparent Kd [1]: 30.9 nM | apparent Kd [2]: 44 nM

UCCUUAUCGGUCAGGAUAUACACCCGUUUCUCCUUGUAGAAGGGACAUGAGGAUCACCCAUGUACAGUACAUCU
apparent Kd [1]: 20.4 nM | apparent Kd [2]: 19.1 nM

GUGUUACAUGAGGAUCACCCAUGUUGUUGUAGAUAAGGAUAUAUGGUAACGAGAGAAAUAAUAGAAGGUAUUAGGC
apparent Kd [3]: 37 nM | apparent Kd [4]: 31.6 nM

UUUUAACAUGAGGAUCACCCAUGUGAGGAUAUCGAAAUUUAUAUUAAUAUUAAUAAAUCGAGAAGGCACAUUUU
apparent Kd [1]: 117 nM | apparent Kd [2]: 127 nM

GUAGUUUAUGUAGGAUAUGCGAGGCGAGCCUAAGCAGAAGGACAUGAGGAUCACCCAUGUAUUGCGGUCUGCGUUCAGAUCGCU
apparent Kd [1]: 33.2 nM | apparent Kd [2]: 133 nM

GAUCCGUCCUAGAAGGCCAUCCAACAUGAGGAUCACCCAUGUGCGGACUGGAGGAUAUAGGUGGGAUAGGCCUAGGGCCCGGUC
apparent Kd [3]: 7.43 nM | apparent Kd [4]: 5.55 nM

UCUCUUGGGCAAGGAUAUCCUGCGCGGUUCCGGUUCGUGUCUGUCACAUGAGGAUCACCCAUGUGGGAGAAGGUGCCUGCGGUU
apparent Kd [1]: 17.7 nM | apparent Kd [2]: 25.5 nM

CGUAUGUCAGGAUAUGCGUAAGCCGGUCAGGGCGAGCGGCAGCAGAAGGGACAUGAGGAUCACCCAUGUUCGGG
apparent Kd [1]: 64.6 nM | apparent Kd [2]: 47.8 nM

AUGUCGCACCAGAAGGGUCAACCAAUAAAUUAGACAGGAUAUGGGCGAUAAGUAUGUCGCGACAUGAGGAUCACCCAUGUCCGG
apparent Kd [3]: 11.6 nM | apparent Kd [4]: 5.95 nM

AUAAUUUUAUAUAUCUUAUUUAUCAGAAGGCAUAACAUGAGGAUCACCCAUGUAUAUUAUAGUUAUGAGGAUAUGAUUUAGUUA
apparent Kd [1]: 8.04 nM | apparent Kd [2]: 8.85 nM

AAAAAACAUGAGGAUCACCCAUGUCAAAAGACGUGAGGAUAUGUACAGACUUCGGUCUGUACAGAAGGCAUGUCAA
apparent Kd [3]: 30.1 nM | apparent Kd [4]: 16.5 nM

CGAUAGUGUCGUUAUCCGUAGCGAACAUGAGGAUCACCCAUGUAGGAUAUGUUACUAAACUAGUAACAGAAGGGCGUGAGUCUU
apparent Kd [1]: 129 nM | apparent Kd [2]: 161 nM

CGCGAACAUGAGGAUCACCCAUGUGAAAAACACAGAGGAUAUGUCGCAUGCGUGUAAAAGACAGAAGGCUGUCGCG
apparent Kd [3]: 45.5 nM | apparent Kd [4]: 21.9 nM
